Measured values as given in publication PMC4805660 (Theranostics, 2016).
Where a name gives a salt, the structure may show the parent alone.

Tests used:
Format in all cases: in vivo, NMRI nu/nu mice
[1] = Body weight monitoring in treated mice; conditions: doxorubicin 6.9 µmol/kg, AN-238 0.2 µmol/kg, [^177Lu]Lu-DOTATATE 80 MBq/animal
How it was run: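 Mice carrying growing MPC-mCherry tumours (5 ± 3 mm diameter) were grouped by similar mean tumour volume and randomly assigned to control or therapy; treatment began 15 days pci. Test compounds in Infesol 15 given via tail vein at 0.3 mL/30 g body weight. Three independent experiments followed an identical protocol, with data pooled.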

MPC-mCherry tumors [2] = experiment: Renal; conditions: for DAred, reduction of renal dopamine excretion [14-28 days pci] / NEred, reduction of renal norepinephrine excretion [14-28 days pci] / NMNred, reduction of renal normetanephrine excretion [14-28 days pci]: doxorubicin 6.9 µmol/kg, AN-238 0.2 µmol/kg, [^177Lu]Lu-DOTATATE 80 MBq/animal, urine LC-MS/MS, compared to control, mean ± SEM
MPC-mCherry tumors [3] = experiment: ^177Lu activity in MPC-mCherry tumors after treatment, monitored by PLI; conditions: not decay-corrected, 80 MBq/animal
How it was run: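 Radioligand was made by heating [177Lu]LuCl3 (pH 5.2, NH4OAc) with 14 nmol peptide at 90 °C for 20 min, giving >97% HPLC radiochemical purity. 80 MBq (1.2 nmol)/mouse was given by tail vein in Infesol 15 from 15 days pci. Tumour ROIs were thresholded on mCherry/reference fluorescence (signal/background 2). PLI signal was expressed as effective and decay-corrected 177Lu activity.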

Row | Compound | body weight change after treatment [1] | DAred, reduction of renal dopamine excretion [14-28 days pci] (MPC-mCherry tumors [2]) [%] | NEred, reduction of renal norepinephrine excretion [14-28 days pci] (MPC-mCherry tumors [2]) [%] | NMNred, reduction of renal normetanephrine excretion [14-28 days pci] (MPC-mCherry tumors [2]) [%] | half-life of effective ^177Lu activity in tumors (MPC-mCherry tumors [3]) [h] | fold more effective in reducing overall renal monoamine excretion compared to doxorubicin and AN-238 (MPC-mCherry tumors [2]; 14-28 days pci) [fold]
1 | COc1cccc2c1C(=O)c1c(O)c3c(c(O)c1C2=O)C[C@@](O)(C(=O)CO)C[C@@H]3O[C@H]1C[C@H](N)[C@H](O)[C@H](C)O1 [doxorubicin, doxorubicin hydrochloride] | tended to decrease immediately | 31.5 ± 11.3 | 74.8 ± 7.5 | 77.3 ± 5.1 |  | 
2 | [^177Lu]Lu-DOTA-(Tyr^3)octreotate [[^177Lu]Lu-DOTATATE] |  | 97.2 ± 0.9 | 99.6 ± 1.9 | 100 ± 0.7 | 48 | 2
